Calls of active or inactive are those of the source. The calls are words filed in the database; no cut-off is given here. Square brackets hold non-standard residues; d marks the D form. Peptide text beside a SMILES is read from it. Orn = NCCC[C@H](N)C(=O)O
Assays:
Jurkat [1] = experiment: (§1) Activity on rosetting of jurkat T-cells with SRBC at the concentration of 10e-9 M; format: functional, Homo sapiens
Jurkat [2] = experiment: (§2) Activity on rosetting of jurkat T-cells with SRBC at the concentration of 10e-4 M; format: functional, Homo sapiens
Jurkat [3] = experiment: (§3) Activity on rosetting of jurkat T-cells with SRBC at the concentration of 10e-5 M; format: functional, Homo sapiens
Jurkat [4] = experiment: (§4) Activity on rosetting of jurkat T-cells with SRBC at the concentration of 10e-6 M; format: functional, Homo sapiens
Jurkat [5] = experiment: (§5) Activity on rosetting of jurkat T-cells with SRBC at the concentration of 10e-7 M; format: functional, Homo sapiens
Jurkat [6] = experiment: (§6) Activity on rosetting of jurkat T-cells with SRBC at the concentration of 10e-8 M; format: functional, Homo sapiens
Jurkat [7] = experiment: as §2; format: functional; settings: Homo sapiens
Jurkat [8] = experiment: Activity on rosetting of jurkat T-cells with SRBC at the concentration of 10e-5 M; Not significant; format: functional, cell-based; settings: Homo sapiens
Jurkat [9] = experiment: Activity on rosetting of jurkat T-cells with SRBC at the concentration of 10e-6 M; Not significant; format: functional, cell-based; settings: Homo sapiens
Jurkat [10] = experiment: Activity on rosetting of jurkat T-cells with SRBC at the concentration of 10e-7 M; Not significant; format: functional, cell-based; settings: Homo sapiens, at 0.1 µM
How it was run: (§7)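 Jurkat T lymphoma cells kept in RPMI 1640 with 10% heat-inactivated FCS, washed three times before use; SRBC washed three times. Jurkat cells (2 × 10^6 cells/mL, 2.10⁵ cells) preincubated with peptide in RPMI for 10 min at 4 °C. SRBC (2 × 10^8 cells/mL) added, centrifuged 5 min at 200g, held overnight at 4 °C. Rosettes (three erythrocytes per lymphocyte) counted blind by hemocytometer; three experiments in quadruplicate; % inhibition.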

Jurkat [11] = experiment: Activity on rosetting of jurkat T-cells with SRBC at the concentration of 10e-8 M; Not significant; format: functional, cell-based; settings: Homo sapiens, at 0.01 µM; how it was run: as §7
Jurkat [12] = experiment: Activity on rosetting of jurkat T-cells with SRBC at the concentration of 10e-9 M; Not significant; format: functional, cell-based; settings: Homo sapiens, at 0.001 µM; how it was run: as §7
Jurkat [13] = experiment: Activity on rosetting of jurkat T-cells with SRBC at the concentration of 0 M; format: functional, Homo sapiens
Jurkat [14] = experiment: Activity on rosetting of jurkat T-cells with SRBC at the concentration of 10e-4 M; Not significant; format: functional, cell-based; settings: Homo sapiens
Jurkat [15] = experiment: (§8) Activity on rosetting of jurkat T-cells with SRBC at the concentration of 10e-10 M; format: functional, Homo sapiens
Jurkat [16] = experiment: Activity on rosetting of jurkat T-cells with SRBC at the concentration of 10e-14 M; format: functional, Homo sapiens
Jurkat [17] = experiment: Activity on rosetting of jurkat T-cells with SRBC at the concentration of 10e-15 M; format: functional, Homo sapiens
Jurkat [18] = experiment: Activity on rosetting of jurkat T-cells with SRBC at the concentration of 10e-15 M; Not significant; format: functional, cell-based; settings: Homo sapiens
Jurkat [19] = experiment: as §3; format: functional; settings: Homo sapiens
Jurkat [20] = experiment: as §4; format: functional; settings: Homo sapiens
Jurkat [21] = experiment: as §5; format: functional; settings: Homo sapiens
Jurkat [22] = experiment: as §6; format: functional; settings: Homo sapiens
Jurkat [23] = experiment: (§9) Activity on rosetting of jurkat T-cells with SRBC at the concentration of 10e-11 M; format: functional, Homo sapiens
Jurkat [24] = experiment: Activity on rosetting of jurkat T-cells with SRBC at the concentration of 10e-12 M; format: functional, Homo sapiens
Jurkat [25] = experiment: Activity on rosetting of jurkat T-cells with SRBC at the concentration of 10e-13 M; format: functional, Homo sapiens
Jurkat [26] = experiment: Activity on rosetting of jurkat T-cells with SRBC at the concentration of 10e-13 M; Not significant; format: functional, cell-based; settings: Homo sapiens
Jurkat [27] = experiment: Activity on rosetting of jurkat T-cells with SRBC at the concentration of 10e-14 M; Not significant; format: functional, cell-based; settings: Homo sapiens
Jurkat [28] = experiment: as §8; format: functional; settings: Homo sapiens
Jurkat [29] = experiment: as §9; format: functional; settings: Homo sapiens
Jurkat [30] = experiment: Activity on rosetting of jurkat T-cells with SRBC at the concentration of 10e-12 M; Not significant; format: functional, cell-based; settings: Homo sapiens
Jurkat [31] = experiment: (§10) Activity on rosetting of jurkat T-cells with SRBC at the concentration of 10e-3 M; format: functional, Homo sapiens
Jurkat [32] = experiment: as §10; format: functional; settings: Homo sapiens
Jurkat [33] = experiment: as §1; format: functional; settings: Homo sapiens
Jurkat [34] = experiment: Activity on rosetting of jurkat T-cells with SRBC at the concentration of 10e-10 M; Not significant; format: functional, cell-based; settings: Homo sapiens, at 0.0001 µM; how it was run: as §7
Jurkat [35] = experiment: Activity on rosetting of jurkat T-cells with SRBC at the concentration of 10e-11 M; Not significant; format: functional, cell-based; settings: Homo sapiens, at 10 pM; how it was run: as §7
Jurkat [36] = experiment: Activity on rosetting of jurkat T-cells with SRBC at the concentration of 10e-3 M; Not significant; format: functional, cell-based; settings: Homo sapiens

| Structure (SMILES) | No. of rosettes/100 Jurkat T cells (Jurkat [1]) | No. of rosettes/100 Jurkat T cells (Jurkat [2]) | No. of rosettes/100 Jurkat T cells (Jurkat [3]) | No. of rosettes/100 Jurkat T cells (Jurkat [4]) | No. of rosettes/100 Jurkat T cells (Jurkat [5]) | No. of rosettes/100 Jurkat T cells (Jurkat [6]) | inhibition at 100 µM (Jurkat [7]) [%] | inhibition (Jurkat [8]) | inhibition (Jurkat [9]) | inhibition (Jurkat [10]) | inhibition (Jurkat [11]) | inhibition (Jurkat [12]) | No. of rosettes/100 Jurkat T cells (Jurkat [13]) | inhibition (Jurkat [14]) | No. of rosettes/100 Jurkat T cells (Jurkat [15]) | inhibition at 10 µM (Jurkat [19]) [%] | inhibition at 1 µM (Jurkat [20]) [%] | No. of rosettes/100 Jurkat T cells (Jurkat [23]) | inhibition (Jurkat [34]) | inhibition (Jurkat [35]) | also measured |
| --- | --- | --- | --- | --- | --- | --- | --- | --- | --- | --- | --- | --- | --- | --- | --- | --- | --- | --- | --- | --- | --- |
| N[C@@H](CO)C(=O)N[C@@H](CC(=O)O)C(=O)O (H-Ser-Asp-OH) | 64 | 46 | 55 | 55 | 58 | 55 | 31 | inactive | inactive | inactive | inactive | inactive | 51 |  |  |  |  |  |  |  |  |
| CC(=O)N[C@@H](CO)C(=O)N[C@@H](CC(=O)O)C(=O)N[C@@H](CCCN)C(=O)N1CCC[C@H]1C(=O)O (Ac-SD[Orn]P-OH) |  | 54 | 52 | 52 |  |  |  | inactive | inactive |  |  |  | 58 | inactive |  |  |  |  |  |  |  |
| CC(=O)N[C@@H](CO)C(=O)N[C@@H](CC(=O)O)C(=O)N[C@@H](CCCCN)C(=O)N1CCC[C@H]1C(=O)O (stereo in doubt; form 2) [GORALATIDE] |  | 80 | 78 | 76 | 83 | 83 |  |  |  |  |  |  | 82 |  | 83 |  |  |  |  |  |  |
| NCCCC[C@H](NC(=O)[C@H](CC(=O)O)NC(=O)[C@@H](N)CO)C(=O)N1CCC[C@H]1C(=O)O (H-SDKP-OH) |  | 47 | 49 | 50 | 54 | 56 | 25 |  |  |  |  |  | 63 |  | 55 | 22 | 20 | 55 |  |  | No. of rosettes/100 Jurkat T cells (Jurkat [16]): 61; No. of rosettes/100 Jurkat T cells (Jurkat [17]): 60; inhibition (Jurkat [18]): inactive; inhibition at 0.1 µM (Jurkat [21]): 14%; inhibition at 0.01 µM (Jurkat [22]): 11%; No. of rosettes/100 Jurkat T cells (Jurkat [24]): 59; No. of rosettes/100 Jurkat T cells (Jurkat [25]): 58; inhibition (Jurkat [26]): inactive; inhibition (Jurkat [27]): inactive; inhibition at 0.0001 µM (Jurkat [28]): 13%; inhibition at 10 pM (Jurkat [29]): 13%; inhibition (Jurkat [30]): inactive |
| NCCCC[C@H](NC(=O)[C@@H](N)CC(=O)O)C(=O)O (H-Asp-Lys-OH) |  | 53 | 56 |  |  | 58 |  | inactive |  |  | inactive |  | 56 | inactive |  |  |  |  |  |  |  |
| CC(=O)N[C@@H](CO)C(=O)N[C@@H](CC(=O)O)C(=O)N[C@@H](CCCCN)C(=O)N1CCC[C@H]1C(=O)O (stereo in doubt; form 1) [GORALATIDE] | 48 | 33 | 32 | 37 | 40 | 41 | 48 |  |  |  |  |  | 62 |  | 63 | 48 | 40 | 58 |  |  | No. of rosettes/100 Jurkat T cells (Jurkat [31]): 32; inhibition at 1000 µM (Jurkat [32]): 48%; inhibition at 0.1 µM (Jurkat [21]): 35%; inhibition at 0.01 µM (Jurkat [22]): 34%; inhibition at 0.001 µM (Jurkat [33]): 21% |
| CC(=O)N[C@@H](C)C(=O)N[C@@H](CC(=O)O)C(=O)N[C@@H](CCCCN)C(=O)N1CCC[C@H]1C(=O)O (Ac-ADKP-OH) | 64 | 54 | 57 | 59 | 59 | 63 |  | inactive | inactive | inactive | inactive | inactive | 60 | inactive | 56 |  |  | 56 | inactive | inactive |  |
| NCCCC[C@H](NC(=O)[C@@H](N)CC(=O)O)C(=O)N1CCC[C@H]1C(=O)O (H-Asp-Lys-Pro-OH) |  | 55 | 57 |  |  |  |  | inactive |  |  |  |  | 54 | inactive |  |  |  |  |  |  |  |
| CC(=O)N[C@@H](CO)C(=O)N[C@H](CC(=O)O)C(=O)N[C@@H](CCCCN)C(=O)N1CCC[C@H]1C(=O)O | 51 | 48 | 49 | 42 | 47 | 47 |  | inactive | inactive | inactive | inactive | inactive | 51 | inactive | 43 |  |  | 57 | inactive | inactive | No. of rosettes/100 Jurkat T cells (Jurkat [31]): 48; inhibition (Jurkat [36]): inactive |
| CC(=O)N[C@@H](CO)C(=O)N[C@@H](CCC(=O)O)C(=O)N[C@@H](CCCCN)C(=O)N1CCC[C@H]1C(=O)O (Ac-SEKP-OH) | 43 |  | 29 | 35 | 41 | 42 |  |  |  | inactive | inactive | inactive | 47 |  | 46 | 37 | 25 | 45 | inactive | inactive |  |
| CC(=O)N[C@@H](CO)C(=O)N[C@@H](CC(=O)O)C(=O)N[C@@H](CCCCN)C(=O)N1CCC[C@H]1C(=O)O (stereo in doubt; form 2) |  |  |  |  |  |  |  | inactive | inactive | inactive | inactive |  |  | inactive |  |  |  |  | inactive |  |  |
| CC(=O)N[C@@H](CO)C(=O)N[C@@H](CC(=O)O)C(=O)N[C@@H](CCCCN)C(=O)N1CCC[C@H]1C(=O)O (stereo in doubt; form 1) |  |  |  |  |  |  |  |  |  |  |  |  |  |  |  |  |  |  | inactive | inactive |  |
| CC(=O)N[C@@H](CO)C(=O)N[C@@H](CC(=O)O)C(=O)O (Ac-Ser-Asp-OH) | 51 | 39 | 39 | 46 | 52 | 54 | 30 |  |  | inactive | inactive | inactive | 56 |  | 57 | 30 | 18 | 58 | inactive | inactive |  |

Source: ChEMBL document CHEMBL1124866, “Synthesis and activity of NAcSerAspLysPro analogues on cellular interactions between T-cell and erythrocytes in rosette formation” (1990)
